{"source": "ChEMBL document CHEMBL4616673", "about": "(J Med Chem, 2020)", "key": {"[1]": {"test_system": "Raji", "assay": "Antitumor activity against human Raji cells xenografted in NOD-SCID nude mouse assessed as tumor growth inhibition at 30 mg/kg/day, po administered 6 days a week for 3 weeks relative to control", "format": "functional", "details": "read-out: TGI", "outline": "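Nude mice given 1 × 10^7 Raji cells s.c. in serum-free medium plus basement membrane matrix. Randomized at 100–200 mm3 tumour volume (n = 6 per group). Oral dosing 6 days/week for 3 weeks. Vehicles: 30 mg/kg/d in 5% NMP/95% PEG400, 10 mg/kg/d in 30% PEG300/70% saline. Volume = ab²/2 every 3 days. TGI from treated vs control volume change, initial to final day.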"}, "[2]": {"biological_target": "Dihydroorotate dehydrogenase (quinone), mitochondrial (Homo sapiens, UniProt Q02127)", "sequence (Q02127 whole entry)": "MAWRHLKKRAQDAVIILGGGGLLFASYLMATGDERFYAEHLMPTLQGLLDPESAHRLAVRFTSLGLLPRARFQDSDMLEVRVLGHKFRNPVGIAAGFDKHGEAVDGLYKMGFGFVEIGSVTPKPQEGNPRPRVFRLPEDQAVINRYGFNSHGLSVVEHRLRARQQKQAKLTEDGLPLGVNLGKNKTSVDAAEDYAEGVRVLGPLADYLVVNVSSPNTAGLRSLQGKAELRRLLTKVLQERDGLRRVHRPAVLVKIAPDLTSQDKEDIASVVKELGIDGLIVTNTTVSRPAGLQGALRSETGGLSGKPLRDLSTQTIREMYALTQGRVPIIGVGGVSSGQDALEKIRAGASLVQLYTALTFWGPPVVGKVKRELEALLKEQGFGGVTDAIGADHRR", "assay": "Inhibition of human DHODH using dihydroorotate as substrate and CoQ10 as co-substrate preincubated for 30 mins followed by substrate addition by DCIP coupled microplate reader assay"}, "[3]": {"test_system": "Raji", "assay": "Induction of ROS generation in human Raji cells assessed as increase in ROS level measured after 24 hrs by DHE dye based fluorescence microplate reader assay", "format": "functional, cell-based", "outline": "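Raji cells treated 24 h, harvested, stained with 10 μM DHE in pre-warmed PBS for 15 min in the dark. Fluorescence read on a plate reader at ex 510/em 600 nm. Mean ± SD.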"}, "[4]": {"test_system": "Raji", "assay": "Cell cycle arrest in human Raji cells assessed as accumulation at S phase at 0.031 uM measured after 24 hrs by propidium iodide/RNase staining based flow cytometry (reference value: 52%)", "format": "functional"}, "[5]": {"test_system": "Raji", "assay": "Cell cycle arrest in human Raji cells assessed as accumulation at S phase at 0.125 uM measured after 24 hrs by propidium iodide/RNase staining based flow cytometry (reference value: 52%)", "format": "functional"}, "[6]": {"test_system": "Raji", "assay": "Induction of apoptosis in human Raji cells assessed as live cells at 0.031 uM measured after 48 hrs by Annexin V-FITC staining based flow cytometry (reference value: 98.09 %)", "format": "functional"}, "[7]": {"test_system": "Raji", "assay": "Induction of apoptosis in human Raji cells assessed as early apoptotic cells at 0.031 uM measured after 48 hrs by Annexin V-FITC staining based flow cytometry (reference value: 1 %)", "format": "functional"}, "[8]": {"test_system": "Raji", "assay": "Induction of apoptosis in human Raji cells assessed as late apoptotic cells at 0.031 uM measured after 48 hrs by Annexin V-FITC staining based flow cytometry (reference value: 0.7 %)", "format": "functional"}, "[9]": {"test_system": "Raji", "assay": "Induction of apoptosis in human Raji cells assessed as live cells at 0.063 uM measured after 48 hrs by Annexin V-FITC staining based flow cytometry (reference value: 98.09 %)", "format": "functional"}, "[10]": {"test_system": "Raji", "assay": "Induction of apoptosis in human Raji cells assessed as early apoptotic cells at 0.063 uM measured after 48 hrs by Annexin V-FITC staining based flow cytometry (reference value: 1 %)", "format": "functional"}, "[11]": {"test_system": "Raji", "assay": "Induction of apoptosis in human Raji cells assessed as early apoptotic cells at 0.125 uM measured after 48 hrs by Annexin V-FITC staining based flow cytometry (reference value: 1 %)", "format": "functional"}, "[12]": {"test_system": "Raji", "assay": "Induction of apoptosis in human Raji cells assessed as late apoptotic cells at 0.125 uM measured after 48 hrs by Annexin V-FITC staining based flow cytometry (reference value: 0.7 %)", "format": "functional"}, "[13]": {"assay": "Half life in Sprague-Dawley rat at 25 mg/kg, po administered via gavage by LC-MS analysis", "format": "ADME, organism-based", "details": "in vivo", "outline": "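Male Sprague-Dawley rats, fasted overnight, with jugular vein catheters for serial blood sampling. Single dose given by oral gavage (25 mg/kg) or tail-vein injection (5 mg/kg). Blood drawn at set times and centrifuged at once for plasma. Plasma drug levels measured by LC-MS. Parameters reported as means, n = 6.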"}, "[14]": {"assay": "Oral bioavailability in Sprague-Dawley rat at 25 mg/kg administered via gavage by LC-MS analysis", "format": "ADME, organism-based", "details": "in vivo", "outline": "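Male Sprague-Dawley rats, fasted overnight, jugular vein catheter for serial blood sampling. Single dose of 25 mg/kg by oral gavage or 5 mg/kg by tail-vein injection. Blood drawn at set times and spun at once for plasma, plasma drug by LC-MS. Parameters given as mean, n = 6.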"}, "[15]": {"assay": "Half life in rat liver microsomes at 1 uM in presence of NADPH by LC-MS analysis", "format": "ADME, Microsome", "outline": "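Compound at 1 μM with 0.5 mg/mL human, rat or mouse liver microsomes and 1 mM NADPH. Stopped with acetonitrile at 0, 5, 15, 30, 45, 60 and 90 min, centrifuged. Supernatant analysed by LC-MS/MS.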"}, "[16]": {"assay": "Acute toxicity in po dosed BALB/c mouse assessed as maximum tolerated dose", "format": "organism-based", "details": "in vivo", "outline": "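Acute oral dose-escalation in female and male BALB/c mice, 6-8 weeks old, dosed within 24 h. MTD is the highest dose without obvious side effects: body weight loss, diarrhea, anorexia, skin ulcer or toxic death.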"}, "[17]": {"assay": "Acute toxicity in BALB/c mouse assessed as effect on blood BUN level at 400 mg/kg, po measured on day 14", "format": "organism-based", "details": "in vivo", "outline": "(§1)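 BALB/c mice, female and male, 6-8 weeks old, given oral doses within 24 h, up to 400 mg/kg (free compound) or 800 mg/kg (nanocrystal formulation). Watched for body weight loss, diarrhea, anorexia, skin ulcer and toxic death. Serum biochemistry panel was run at the end of treatment.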"}, "[18]": {"assay": "Acute toxicity in BALB/c mouse assessed as effect on blood CHO1 level at 400 mg/kg, po measured on day 14", "format": "organism-based", "details": "in vivo", "outline": "as §1"}, "[19]": {"assay": "Acute toxicity in BALB/c mouse assessed as effect on blood CK level at 400 mg/kg, po measured on day 14", "format": "organism-based", "details": "in vivo", "outline": "as §1"}, "[20]": {"assay": "Acute toxicity in BALB/c mouse assessed as effect on blood CHO1 level at 800 mg/kg, po measured on day 14", "format": "organism-based", "details": "in vivo", "outline": "as §1"}, "[21]": {"assay": "Acute toxicity in BALB/c mouse assessed as effect on blood LDLC level at 800 mg/kg, po measured on day 14", "format": "organism-based", "details": "in vivo", "outline": "as §1"}, "[22]": {"assay": "Acute toxicity in BALB/c mouse assessed as effect on liver at 400 mg/kg, po measured on day 14 by H and E staining based light microscopic analysis", "format": "organism-based", "details": "in vivo", "outline": "(§2)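 Female and male BALB/c mice, 6-8 weeks old, dosed orally within 24 h at up to 400 mg/kg (free compound) or 800 mg/kg (nanocrystal). At the end of treatment, heart, liver, spleen, lung and kidney were sectioned, stained with H&E and imaged by light microscopy.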"}, "[23]": {"assay": "Acute toxicity in BALB/c mouse assessed as effect on liver at 800 mg/kg, po measured on day 14 by H and E staining based light microscopic analysis", "format": "organism-based", "details": "in vivo", "outline": "as §2"}, "[24]": {"assay": "Acute toxicity in BALB/c mouse assessed as effect on spleen at 800 mg/kg, po measured on day 14 by H and E staining based light microscopic analysis", "format": "organism-based", "details": "in vivo", "outline": "as §2"}}, "note": "Where “and” joins values, the source holds several entries; their conditions need not be identical. Equal entries are not always repeated.", "data": [{"smiles": "O=C1c2ccccc2C(=O)c2c1nnn2-c1cc(F)c(-c2ccccc2F)c(F)c1", "values": [{"measurement": "inhibition in vivo at 30 mg/kg/day", "setting": "[1]", "value": 42, "unit": "%"}, {"measurement": "IC50", "setting": "[2]", "value": 4.5, "unit": "nM"}, {"measurement": "Activity", "setting": "[3]", "value": "Dose-dependent effect"}, {"measurement": "Activity", "setting": "[4]", "value": 76.62, "unit": "%"}, {"measurement": "Activity", "setting": "[5]", "value": 86.31, "unit": "%"}, {"measurement": "Activity", "setting": "[6]", "value": 93.14, "unit": "%"}, {"measurement": "Activity", "setting": "[7]", "value": 3.09, "unit": "%"}, {"measurement": "Activity", "setting": "[8]", "value": 3.4, "unit": "%"}, {"measurement": "Activity", "setting": "[9]", "value": 92.31, "unit": "%"}, {"measurement": "Activity", "setting": "[10]", "value": 3.08, "unit": "%"}, {"measurement": "Activity", "setting": "[11]", "value": 4.1, "unit": "%"}, {"measurement": "Activity", "setting": "[12]", "value": 6.04, "unit": "%"}, {"measurement": "half-life", "setting": "[13]; Sprague-Dawley", "value": 8.83, "unit": "h"}, {"measurement": "t1/2", "setting": "[13]", "value": 12.47, "unit": "h"}, {"measurement": "F", "setting": "[14]", "value": "9.66% and 25.16%"}, {"measurement": "t1/2", "setting": "[15]", "value": "0.33 h and 0.9 h"}, {"measurement": "MTD", "setting": "[16]; BALB/c, read-out: MTD", "value": 400, "unit": "mg/kg"}, {"measurement": "MTD", "setting": "[16]", "value": 800, "unit": "mg/kg"}, {"measurement": "Activity", "setting": "[17]", "value": "Non-Toxic"}, {"measurement": "Activity", "setting": "[18]", "value": "Non-Toxic"}, {"measurement": "Activity", "setting": "[19]", "value": "Non-Toxic"}, {"measurement": "Activity", "setting": "[20]", "value": "Non-Toxic"}, {"measurement": "Activity", "setting": "[21]", "value": "Non-Toxic"}, {"measurement": "Activity", "setting": "[22]", "value": "Non-Toxic"}, {"measurement": "Activity", "setting": "[23]", "value": "Non-Toxic"}, {"measurement": "Activity", "setting": "[24]", "value": "Non-Toxic"}]}]}
